Results pooled from the literature.
Lines come from different studies, so protocols differ.
Ribonuclease H1: Ribonuclease H1 (Homo sapiens, UniProt O60930)
CNR2: Cannabinoid receptor 2 (CNR2, Homo sapiens, UniProt P34972)
F10: Coagulation factor X (F10, Homo sapiens, UniProt P00742)

Cc1ccc(NC(=O)c2c(Nc3ccccc3)[nH]c(=O)n(O)c2=O)cc1 has an IC50 of over 10000 nM (Ribonuclease H1; enzyme activity, inhibitor).
For CC(C)(NC(=O)c1nn(CCCCC#N)c2ccccc12)c1cccc(C(N)=O)c1, the Ki was 780 nM (CNR2; ligand displacement, radioligand; cell membranes).
O=C1c2ccccc2C(c2ccccc2F)C(=O)N1O (stereo not shown) gave an IC50 of 4640 nM (Ribonuclease H1; enzyme activity, inhibitor).
CCCCC/C=C\C/C=C\C/C=C\Cc1ccccc1CCCC(=O)N[C@H](C)CO gave an EC50 of 12.5 nM (CNR2; cAMP, agonist).
With COc1ccc(-c2cccc(Nc3cc(=O)n(O)c(=O)n3C)c2)cc1 the IC50 was over 10000 nM (Ribonuclease H1; enzyme activity, inhibitor).
CCOC(=O)c1ccc(OC(=O)CCCCCN=C(N)N)cc1 has an IC50 of 790 nM (F10; enzyme activity, inhibitor).
With CC(C)(NC(=O)c1nn(Cc2ccc(C#N)cc2)c2ccccc12)c1cccc(C(N)=O)c1 the Ki was 290 nM (CNR2; ligand displacement, radioligand; cell membranes).
CCCCC/C=C\[C@H](C)/C=C\C/C=C\Cc1ccccc1CCCC(=O)OC(CO)CO gave an EC50 of 1130 nM (CNR2; cAMP, agonist).
With N=C(N)NCCC[C@H](NC(=O)[C@H](Cc1ccccc1)NC(=O)[C@H](CCC(N)=O)NC(=O)OCc1ccccc1)C(=O)c1nccs1 the Ki was 16 nM (F10; cell-free assay).
With CCCCC/C=C\[C@H](C)/C=C\C/C=C\Cc1ccccc1CCCC(=O)N[C@H](C)CO the EC50 was 213 nM (CNR2; β-arrestin recruitment, agonist).
CC[C@H](C)[C@@H](C(=O)N1CCC[C@H]1c1nccs1)N(C)C(=O)[C@H](CC(C)C)N(C)C(=O)[C@H](Cc1ccc(OC)cc1)N(C)C(=O)/C=C(\C)OC has an IC50 of 17700 nM (CNR2; β-arrestin recruitment, antagonist).
COc1ccc(CCCCC(=O)C(F)(F)C(F)(F)F)cc1 gave an IC50 of 170 nM (85/88 kDa calcium-independent phospholipase A2 (PLA2G6, Homo sapiens, UniProt O60733); enzyme activity, inhibitor).
CCCCCc1ccccc1C/C=C\C/C=C\C/C=C\CCCC(=O)N[C@H](C)CO has an EC50 of 678 nM (CNR2; cAMP, agonist).
CC(C)(NC(=O)c1nn(CCCCC(F)(F)F)c2ccccc12)c1cccc(C(N)=O)c1 has a Ki of 300 nM (CNR2; ligand displacement, radioligand; cell membranes).
The Kd of O=[N+]([O-])c1ccc(O)c([N+](=O)[O-])c1 is reported as over 50000 nM (Casein kinase I isoform alpha (CSNK1A1, Homo sapiens, UniProt P48729); binding, SPR).
CCOC(=O)N[C@@H](CCCNC(=N)N)C(=O)N[C@@H](CCC(N)=O)C(=O)N[C@@H](Cc1ccccc1)C(=O)N[C@@H](CCCNC(=N)N)C(=O)c1nc2ccccc2s1 gave a Ki of 15 nM (F10; cell-free assay).
